One molecule from ChEMBL document CHEMBL4699444, “Design of a Long-Acting and Selective MEG-Fatty Acid Stapled Prolactin-Releasing Peptide Analog” (ACS Med Chem Lett, 2019) can be followed below.

Structures are written as SMILES. *1 amine or outer side, *2 acyl side, *3 side chain or, on linkers, in order; H or OH if unused. Where a SMILES comes first, the peptide text is derived from it. Bridges are numbered along the chain shown (N, C = ends). [ ]: non-standard residue; d: D form. X1 = O=C(O)CCCCCCCCCCCCCCCCC(=O)N[C@@H](CCCCNC(=O)CCOCCOCCNC(=O)CCOCCOCCNC(=O)[C@H](CCCNC(=O)C[*:1])NC(=O)C[*:2])C(=O)O; hArg = N=C(N)NCCCC[C@H](N)C(=O)O; Nle = CCCC[C@H](N)C(=O)O

Assay [1] is described as follows: Ratio of EC50 for activation of human NPFF2R overexpressing CHO cells assessed as inhibition of forskolin-stimulated cAMP […] incubated for 30 mins in presence of IBMX and 0% FBS by fluorescence based assay to EC50 for activation of human GPR10 overexpressed in CHO-K1 cells assessed as increase in beta arrestin recruitment incubated for 90 mins by PathHunter assay.

A further assay deals with Mus musculus. Kind of assay: Anti-obesity activity in sc dosed diet-induced obesity mouse model assessed as reduction in body weight administered daily for 12 days. The format is functional. The settings on record: 288 h, time 12 day. The method in brief: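 Diet-induced obese mice were dosed s.c. once daily at 0.5 mg/kg, or with vehicle, for 12 days (n = 8 per group). Body weight was tracked and compared with the vehicle group.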

Take `CCCC[C@@H]1NC(=O)[C@H](CO)NC(=O)[C@@H](NC(=O)[C@H](CCC(N)=O)NC(=O)[C@H](Cc2c[nH]cn2)NC(=O)[C@H](C)NC(=O)[C@H](CCCNC(=N)N)NC(=O)[C@@H](N)CO)CSCC(=O)NCCC[C@@H](C(=O)NCCOCCOCCC(=O)NCCOCCOCCC(=O)NCCCC[C@H](NC(=O)CCCCCCCCCCCCCCCCC(=O)O)C(=O)O)NC(=O)CSC[C@@H](C(=O)N[C@@H](CC(=O)O)C(=O)N[C@H](C(=O)N[C@@H](CC(N)=O)C(=O)N2CCC[C@H]2C(=O)N[C@@H](C)C(=O)N[C@@H](Cc2c[nH]c3ccccc23)C(=O)N[C@@H](Cc2ccc(O)cc2)C(=O)N[C@H](C(=O)NCC(=O)N[C@@H](CCCCNC(=N)N)C(=O)NCC(=O)N[C@H](C(=O)N[C@@H](CCCNC(=N)N)C(=O)N2CCC[C@H]2C(=O)N[C@H](C(=O)NCC(=O)N[C@@H](CCCNC(=N)N)C(=O)N[C@@H](Cc2ccccc2)C(N)=O)C(C)C)[C@@H](C)CC)[C@@H](C)O)[C@@H](C)CC)NC(=O)[C@H]([C@@H](C)O)NC(=O)[C@H](CCCNC(=N)N)NC(=O)[C@H]([C@@H](C)O)NC(=O)[C@H](CCC(=O)O)NC1=O` (H-SRAHQCS[Nle]ETRTCDINPAWYTG[hArg]GIRPVGRF-NH2; linker 6-13 via X1): the “Ratio EC50” value in assay [1] is listed as 67. Besides, in the assay with Mus musculus, the ED50 was under 0.5 mg/kg.
